In the library only some 2.9% were active in any assay of this set; here they are far more common.
MEKK2wt PB1 HTS – raises or lowers MEK5 binding to wildtype human MEKK2 PB1 domain; binding response (% of control), % at 10 µM; 290,000 tested, 1.1% active; bead flow cytometry, Alexa488-MEK5 binding to MEKK2 WT; actives lie on both sides; AID 1531; Q9Y2U5; in the data active means binding response below about 67% or above about 130%
UBC13 polyUb – human UBC13 polyubiquitination inhibition. inhibition, % at 20 µM. UBC13 polyubiquitin chain formation, TR-FRET. AID 485273. 330,000 tested, 0.47% active; in the data active means inhibition above about 45%, passing the limit was not always enough
Target sequence (P61088 whole entry, looked up): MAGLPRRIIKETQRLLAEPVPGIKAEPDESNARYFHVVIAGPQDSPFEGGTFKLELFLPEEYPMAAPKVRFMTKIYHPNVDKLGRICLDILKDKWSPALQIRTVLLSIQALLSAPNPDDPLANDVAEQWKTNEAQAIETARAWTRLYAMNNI
MEKK2 mut-MEK5 – signal of MEK5 binding to mutant human MEKK2 PB1 domain. bead flow cytometry, Alexa488-MEK5 binding to MEKK2 mutant. percent response, % at 10 µM. 290,000 tested, 0.35% active; in the data active means percent response above about 24%, passing the limit was not always enough
Apaf-1 inh – inhibitors of human Apaf-1 apoptosome. inhibition, % at 20 µM. 330,000 tested, 0.71% active. reconstituted apoptosome caspase-3 activity, DEVD-Rh110 fluorescence. O14727; active means inhibition of at least 40% at 20 µM;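 further: plate controls were DMSO wells for no effect and DEVD-CHO caspase inhibitor wells for full effect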
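System – cell-free apoptosome with Apaf-1, procaspase-3 and caspase-9 · Buffer or medium – pH 7.5 Hepes buffer with CHAPS, BSA, DTT · Also added – cytochrome c with DEVD-Rh110 · Times – 30 min compound preincubation, 50 min activation, room temperature · Technique – Rh110 fluorescence intensity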
MEKK3 PB1 HTS – MEKK3-MEK5 PB1 interaction, increase or decrease; 290,000 tested, 1.4% active; bead-based flow cytometry, Alexa488-MEK5 binding to MEKK3; actives lie on both sides; 0 = blocked by unlabeled MEK5, 100 = vehicle; Q99759; binding response (% of control), % at 10 µM;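 active means binding response more than 3 SD above or below the average of its plate-row segment, actives on both sides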;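 further: Alexa488 bead fluorescence after subtracting the streptavidin-only scavenger bead signal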
MEKK2wt confirm – raises or lowers MEK5 binding to wildtype human MEKK2, retest; shares compounds with MEKK3 PB1 HTS; bead flow cytometry, Alexa488-MEK5 binding to MEKK2 WT; actives lie on both sides; binding response (% of control), % at 10 µM; 5,900 tested, 2.4% active; in the data active means binding response below about 16% or above about 210%; inactive means in between
MEKK2mut-MEK5 – signal of MEK5 binding to mutant human MEKK2, retest. AID 1893. bead flow cytometry, Alexa488-MEK5 binding to MEKK2 mutant. 5,900 tested, 2% active. shares compounds with MEKK3 PB1 HTS. percent response, % at 10 µM; in the data active means percent response mostly above about 71%, no sharp cut-off; inactive means mostly below about 38%;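 further: higher means compound restores mutant binding toward wildtype level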
MEKK3 confirm – MEKK3-MEK5 PB1 inhibition, single concentration confirmation; bead flow cytometry, Alexa488-MEK5 binding to MEKK3; stronger effect = lower value; AID 1894; shares compounds with MEKK3 PB1 HTS; 5,900 tested, 1.8% active; binding response (% of control), % at 10 µM;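 active means binding response below 72% of control, or above a set upper limit, though filed actives all read lower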;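 further: 100% = DMSO only wells and 0% = binding blocked by excess unlabeled MEK5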
Starred values were filed as active, the others as inactive; . = no result given; [ ] = remark or other dose.

SMILES	MEKK2wt PB1 HTS	UBC13 polyUb	MEKK2 mut-MEK5	Apaf-1 inh	MEKK3 PB1 HTS	MEKK2wt confirm	MEKK2mut-MEK5	MEKK3 confirm
Cc1cccc(OCC(=O)Nc2ccc3c(c2)nc(CN2CCCCC2)n3C)c1	119.0	0.0	24.0	1.6	118.0	.	.	.
CC1CCCC(NC(=O)COC(=O)c2sc3ccccc3c2Cl)C1C (centres undefined)	110.0	0.0	1.0	-0.6	135.0*	99.0	0.0	100.0
O=C(NC(=S)NCC1CCCO1)c1ccc(Cl)cc1Cl (centres undefined)	111.0	-5.8	1.0	0.4	143.0*	93.0	-9.0	95.0
Cc1c(CNC(=O)C2CC2)c(-n2cccc2)n(Cc2ccccc2)c1C	91.0	-2.8	-4.0	4.7	99.0	.	.	.
COc1ccc(NC(=O)CSc2nnc(Cn3cnc([N+](=O)[O-])n3)n2C)cc1	77.0	5.0	1.0	-10.9	41.0*[inhibitor]	100.0	-3.0	101.0
CC1CC2=C(C(=O)O1)C(C)Nc1ccccc1N2 (centres undefined)	105.0	-4.6	1.0	-2.1	155.0*	102.0	-1.0	100.0
Cc1cccc(N(CC(=O)NC(C)(C)C)C(=O)CCC(=O)Nc2nccs2)c1	111.0	1.4	13.0	3.1	106.0	.	.	.
O=C(/C=C/c1ccco1)N(Cc1ccc(F)cc1)C1CCS(=O)(=O)C1 (centres undefined)	63.0*[inhibitor]	-6.5	-17.0	-12.0	59.0*[inhibitor]	97.0	-1.0	98.0
Cc1cc(C)c[n+](CC(=O)c2ccc(C)c([N+](=O)[O-])c2)c1	108.0	-2.2	3.0	-10.6	97.0	.	.	.
Cc1cc([N+](=O)[O-])cc2c1NC(=O)C2(O)N1CCCCCC1 (centres undefined)	118.0	-10.5	2.0	1.4	163.0*	111.0	4.0	106.0
CCC(C)(C(=O)NC1CCCC1)N(C(C)=O)c1ccc(C)cc1 (centres undefined)	2.0*[inhibitor]	11.1	-18.0	4.2	2.0*[inhibitor]	127.0	10.0	103.0
CCCc1nn(C)c(C(=O)Nc2cccc3ccccc23)c1Cl	107.0	3.5	1.0	20.1	131.0*	105.0	0.0	109.0
O=C(O)COc1ccccc1/C=N/NC(=O)CSc1nc2ccccc2n1Cc1ccc(Cl)cc1	57.0	-8.7	-28.0	11.8	50.0*[inhibitor]	103.0	6.0	106.0
CCCCn1c(SCC(=O)Nc2nc(C)cs2)nnc1-c1cccnc1	1.0*[inhibitor]	0.7	-41.0	-6.9	1.0*[inhibitor]	110.0	14.0	107.0
CCN(CC)Cc1c(C(=O)N/N=C/c2ccccn2)nnn1-c1nonc1N	102.0	-17.7	-5.0	0.2	102.0	.	.	.
CCc1cc(/C(Cc2ccccn2)=N\Nc2ccccc2)c(O)cc1O	95.0	-11.1	-2.0	-0.9	99.0	.	.	.
COc1nc(NCCO)nc(Nc2ccccc2F)n1	107.0	1.4	8.0	-4.5	105.0	.	.	.
O=C(Nc1ccccc1N1CCOCC1)C1CCCO1 (centres undefined)	.	4.5	.	-5.8	.	.	.	.
O=C(/C=C/c1ccco1)Nc1cccc2cccnc12	91.0	-16.0	0.0	8.0	62.0*[inhibitor]	96.0	-4.0	100.0
C=C1CCN([C@H](C(=O)NCc2ccc(Cl)cc2)C(C)C)S(=O)(=O)c2ccccc21	96.0	-3.2	-3.0	12.6	80.0*[inhibitor]	95.0	-5.0	97.0
CNC(=O)CSc1nnc(-c2ccco2)n1-c1cc(C)ccc1C	106.0	5.6	32.0*	-12.9	103.0	110.0	0.0	106.0
Cn1c(SCc2ccccc2F)nnc1-c1ccccn1	102.0	5.5	0.0	-2.9	100.0	.	.	.
Cc1ccc(C(=O)NCC(=O)OC(C)C(=O)Nc2ccc(N(C)C)cc2)cc1C (centres undefined)	132.0	1.0	8.0	5.3	141.0*	102.0	0.0	104.0
CCOc1cc(NC(=S)NCC2CCCO2)c(OCC)cc1NC(=O)c1ccccc1C (centres undefined)	98.0	2.2	-3.0	3.4	103.0	.	.	.
CN(C)c1cccc(C(=O)OCCNC(=O)c2cccc(S(=O)(=O)N3CCOCC3)c2)c1	52.0	5.4	-12.0	-4.7	46.0*[inhibitor]	104.0	3.0	102.0
